Measured values from different studies.
Protocols differ between the studies behind these lines.
Target: Serine/threonine-protein kinase OSR1 (OXSR1, Homo sapiens, UniProt O95747)

Compound	effect on	technique	tested at	remaining binding [%]
Cc1cnc(Nc2ccc(C(=O)N3CCC(N4CCCC4)CC3)cc2)nc1-c1cc2ccccc2s1	binding	competition with immobilised ligand	1 µM	81
CN(C)c1nccc(-c2cnn3ncccc23)n1	binding	–	1 µM	100
CNC(=O)[C@@H]1CC[C@@H](n2c(-c3ccc4cnccc4c3)nc3ccc(C(=O)NCc4cccc(C(N)=O)c4)cc32)C1	binding	competition with immobilised ligand	1 µM	100
Cc1cnn2ncc(-c3ccnc(N(C)C)n3)c2c1	binding	–	1 µM	84
c1cncc(-c2cccc(Nc3nccc(NC4CCCCC4)n3)c2)c1	binding	competition with immobilised ligand	10 µM	100
CO[C@H]1CC[C@H](CNc2ccc(S(=O)(=O)NC(=O)c3ccc(N4CCN(CC5=C(c6ccc(Cl)cc6)CC(C)(C)CC5)CC4)cc3Oc3cnc4[nH]ccc4c3)cc2[N+](=O)[O-])CC1	cell-free assay	competition with immobilised ligand	1 µM	76
C=CC(=O)N1CCC(C(=O)NCC(=O)N2CCN(c3nc(-c4cnc(N)nc4C(F)F)nc(N4CCOCC4)n3)CC2)CC1	binding	competition with immobilised ligand	1 µM	100
CCN1CCN(Cc2ccc(C(=O)Nc3ccc(C)c(Oc4ccc5c(c4)CC(=O)N5)c3)cc2C(F)(F)F)CC1	binding	competition with immobilised ligand	1 µM	97
COc1cnc(Nc2cccc(S(N)(=O)=O)c2)nc1N1CCN(c2ccccc2)C(=O)C1	binding	competition with immobilised ligand	1 µM	100
CS(=O)(=O)N1CCCC(NC(=O)[C@H](CCC2CCCCC2)NC(=O)c2ccc(CNc3ncnc4c3nnn4-c3ccccc3)cc2)C1 (stereo partly shown)	cell-free assay	competition with immobilised ligand	0.1 µM	100
CN(CCCC(F)(F)F)c1nccc(-c2cnn3ncccc23)n1	binding	–	1 µM	100
C[C@H](c1ccc(F)cc1)N(Cc1cccc(C(=O)O)c1)C(=O)c1cnc2ccccc2c1	cell-free assay	competition with immobilised ligand	1 µM	100
C[C@@H](c1ccc(-n2cnc3c(N)ncnc32)cc1)N1CCc2nn(C)c(Cc3ccccc3)c2C1=O	binding	competition with immobilised ligand	0.1 µM	72
O=C(NCCCN1CCOCC1)c1ccc(Nc2nccc(-c3cc4ccccc4s3)n2)cc1	binding	competition with immobilised ligand	1 µM	77
C[C@H]1CCN(c2nccc(-c3cnn4ncccc34)n2)C1	binding	–	1 µM	76
O=S(=O)(NC1CCC(c2cc(F)ccc2F)(S(=O)(=O)c2ccc(Cl)cc2)CC1)C(F)(F)F (stereo not shown)	cell-free assay	competition with immobilised ligand	1 µM	91
CN(c1nccc(-c2cnn3ncccc23)n1)C1CC1	binding	–	1 µM	100
O=C(Nc1cccnn1)N1CCC(=Cc2cccc(Oc3ccc(C(F)(F)F)cn3)c2)CC1	cell-free assay	competition with immobilised ligand	1 µM	100
O=C(c1ccc(Nc2ncc(Cl)c(-c3ccc(Cl)s3)n2)cc1)N1CCC(N2CCCC2)CC1	binding	competition with immobilised ligand	1 µM	87
N[C@@H]1CCN(c2nccc(-c3cnn4ncccc34)n2)C1	binding	–	1 µM	100
CS(=O)(=O)c1cc(C2(NC(=O)c3cncc4c3cnn4-c3ccc(F)cc3)CC2)ccn1	cell-free assay	competition with immobilised ligand	1 µM	85
O=C(Nc1c[nH]nc1C(=O)NC1CCNCC1)c1cc(F)cc(F)c1	binding	competition with immobilised ligand	1 µM	100
